Measured values taken from ChEMBL document CHEMBL4118063, “Design, synthesis and evaluation of aromatic heterocyclic derivatives as potent antifungal agents” (Eur J Med Chem, 2017).
Values after ≈ are worked out from the molar mass of the structure shown.

Tests used:
[1] = biological target: T1, Lanosterol 14-alpha demethylase (Candida albicans (strain SC5314 / ATCC MYA-2876) (Yeast), UniProt P10613); assay: Inhibition of CYP51 in Candida albicans ATCC SC5314 assessed as lanosterol content at 0.125 ug/ml by GS-MS analysis relative to total sterols; design: scale not given: the % may be the effect or the level left
T1 sequence (P10613 whole entry): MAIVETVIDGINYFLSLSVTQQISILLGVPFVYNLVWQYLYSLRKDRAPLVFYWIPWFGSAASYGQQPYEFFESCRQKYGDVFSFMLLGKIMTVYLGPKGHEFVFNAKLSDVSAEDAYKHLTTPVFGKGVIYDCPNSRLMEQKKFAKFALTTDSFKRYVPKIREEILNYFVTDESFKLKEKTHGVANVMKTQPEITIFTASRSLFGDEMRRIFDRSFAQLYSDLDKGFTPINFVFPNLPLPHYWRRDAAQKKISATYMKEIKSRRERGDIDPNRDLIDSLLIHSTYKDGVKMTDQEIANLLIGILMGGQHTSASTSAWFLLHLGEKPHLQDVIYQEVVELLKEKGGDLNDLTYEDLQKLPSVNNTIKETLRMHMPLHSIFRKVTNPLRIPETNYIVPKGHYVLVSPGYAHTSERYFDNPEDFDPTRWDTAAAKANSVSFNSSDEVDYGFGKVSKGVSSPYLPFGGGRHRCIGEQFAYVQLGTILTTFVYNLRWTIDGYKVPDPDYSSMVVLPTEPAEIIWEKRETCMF

[2] = Metabolic stability in human plasma assessed as parent compound remaining at 120 mins; format: ADME, cell-free; conditions: read-out: Stability
Aspergillus fumigatus = assay: Antifungal activity against Aspergillus fumigatus GIM 3.524 by broth microdilution method; format: functional
Summary of the method: (§1)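 Serial twofold-style dilution in growth medium per NCCLS broth microdilution guidelines. Compounds dissolved in DMSO before dilution. Fluconazole and itraconazole served as positive controls. MIC was read as the lowest concentration that prevents visible fungal growth.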

[3] = biological target: T1, Lanosterol 14-alpha demethylase; assay: Inhibition of CYP51 in Candida albicans ATCC SC5314 assessed as obtusifoliol content at 0.03125 ug/ml by GS-MS analysis relative to total sterols (reference value: 0.6%); design: scale not given: the % may be the effect or the level left
[4] = biological target: T1, Lanosterol 14-alpha demethylase; assay: Inhibition of CYP51 in Candida albicans ATCC SC5314 assessed as lanosterol content at 0.5 ug/ml by GS-MS analysis relative to total sterols; design: scale not given: the % may be the effect or the level left; conditions: at 0.5 µg/mL
Candida albicans [5] = assay: Antifungal activity against Candida albicans ATCC SC5314 by broth microdilution method; format: functional; summary of the method: as §1
[6] = biological target: T1, Lanosterol 14-alpha demethylase; assay: Inhibition of CYP51 in Candida albicans ATCC SC5314 assessed as ergosterol content at 0.5 ug/ml by GS-MS analysis relative to total sterols (reference value: 98.7%); design: scale not given: the % may be the effect or the level left; conditions: at 0.5 µg/mL
[7] = biological target: T1, Lanosterol 14-alpha demethylase; assay: Inhibition of CYP51 in Candida albicans ATCC SC5314 assessed as ergosterol content at 0.03125 ug/ml by GS-MS analysis relative to total sterols (reference value: 98.7%); design: scale not given: the % may be the effect or the level left
[8] = biological target: T1, Lanosterol 14-alpha demethylase; assay: Inhibition of CYP51 in Candida albicans ATCC SC5314 assessed as ergosterol content at 0.125 ug/ml by GS-MS analysis relative to total sterols (reference value: 98.7%); design: scale not given: the % may be the effect or the level left
[9] = biological target: T1, Lanosterol 14-alpha demethylase; assay: Inhibition of CYP51 in Candida albicans ATCC SC5314 assessed as eburicol content at 2 ug/ml by GS-MS analysis relative to total sterols (reference value: 0.4%); design: scale not given: the % may be the effect or the level left; conditions: at 2 µg/mL
Candida albicans [10] = assay: Antifungal activity against fluconazole-resistant Candida albicans strain 103 by broth microdilution method; format: functional
Summary of the method: (§2)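 Broth serial dilution in 96-well plates per NCCLS guidelines; compounds dissolved in DMSO and serially diluted into growth medium; MIC taken as lowest concentration inhibiting visible fungal growth. Fluconazole-resistant clinical C. albicans isolates 100 and 103; fluconazole and itraconazole as positive controls.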

[11] = biological target: T1, Lanosterol 14-alpha demethylase; assay: Inhibition of CYP51 in Candida albicans ATCC SC5314 assessed as decrease in ergosterol content by GS-MS analysis
[12] = biological target: T1, Lanosterol 14-alpha demethylase; assay: Inhibition of CYP51 in Candida albicans ATCC SC5314 assessed as ergosterol content at 2 ug/ml by GS-MS analysis relative to total sterols (reference value: 98.7%); design: scale not given: the % may be the effect or the level left; conditions: at 2 µg/mL
[13] = biological target: T1, Lanosterol 14-alpha demethylase; assay: Inhibition of CYP51 in Candida albicans ATCC SC5314 assessed as obtusifoliol content at 8 ug/ml by GS-MS analysis relative to total sterols (reference value: 0.6%); design: scale not given: the % may be the effect or the level left; conditions: at 8 µg/mL
[14] = biological target: T1, Lanosterol 14-alpha demethylase; assay: Inhibition of CYP51 in Candida albicans ATCC SC5314 assessed as eburicol content at 0.03125 ug/ml by GS-MS analysis relative to total sterols (reference value: 0.4%); design: scale not given: the % may be the effect or the level left
[15] = biological target: T1, Lanosterol 14-alpha demethylase; assay: Inhibition of CYP51 in Candida albicans ATCC SC5314 assessed as increase in eburicol content by GS-MS analysis
[16] = biological target: T1, Lanosterol 14-alpha demethylase; assay: Inhibition of CYP51 in Candida albicans ATCC SC5314 assessed as lanosterol content at 8 ug/ml by GS-MS analysis relative to total sterols; design: scale not given: the % may be the effect or the level left; conditions: at 8 µg/mL
[17] = biological target: T1, Lanosterol 14-alpha demethylase; assay: Inhibition of CYP51 in Candida albicans ATCC SC5314 assessed as lanosterol content at 2 ug/ml by GS-MS analysis relative to total sterols; design: scale not given: the % may be the effect or the level left; conditions: at 2 µg/mL
[18] = biological target: T1, Lanosterol 14-alpha demethylase; assay: Inhibition of CYP51 in Candida albicans ATCC SC5314 assessed as obtusifoliol content at 0.5 ug/ml by GS-MS analysis relative to total sterols (reference value: 0.6%); design: scale not given: the % may be the effect or the level left; conditions: at 0.5 µg/mL
[19] = biological target: T1, Lanosterol 14-alpha demethylase; assay: Inhibition of CYP51 in Candida albicans ATCC SC5314 assessed as ergosterol content at 8 ug/ml by GS-MS analysis relative to total sterols (reference value: 98.7%); design: scale not given: the % may be the effect or the level left; conditions: at 8 µg/mL
Candida tropicalis = assay: Antifungal activity against Candida tropicalis cgmcc 2.3739 by broth microdilution method; format: functional; summary of the method: as §1
[20] = biological target: T1, Lanosterol 14-alpha demethylase; assay: Inhibition of CYP51 in Candida albicans ATCC SC5314 assessed as increase in lanosterol content by GS-MS analysis
Candida albicans [21] = assay: Antifungal activity against fluconazole-resistant Candida albicans strain 100 by broth microdilution method; format: functional; summary of the method: as §2
[22] = biological target: T1, Lanosterol 14-alpha demethylase; assay: Inhibition of CYP51 in Candida albicans ATCC SC5314 assessed as eburicol content at 8 ug/ml by GS-MS analysis relative to total sterols (reference value: 0.4%); design: scale not given: the % may be the effect or the level left; conditions: at 8 µg/mL
[23] = biological target: T1, Lanosterol 14-alpha demethylase; assay: Inhibition of CYP51 in Candida albicans ATCC SC5314 assessed as eburicol content at 0.125 ug/ml by GS-MS analysis relative to total sterols (reference value: 0.4%); design: scale not given: the % may be the effect or the level left
[24] = biological target: T1, Lanosterol 14-alpha demethylase; assay: Inhibition of CYP51 in Candida albicans ATCC SC5314 assessed as obtusifoliol content at 2 ug/ml by GS-MS analysis relative to total sterols (reference value: 0.6%); design: scale not given: the % may be the effect or the level left; conditions: at 2 µg/mL
Candida albicans [25] = assay: Antifungal activity against Candida albicans CPCC 400523 by broth microdilution method; format: functional; summary of the method: as §1
[26] = biological target: T1, Lanosterol 14-alpha demethylase; assay: Inhibition of CYP51 in Candida albicans ATCC SC5314 assessed as obtusifoliol content at 0.125 ug/ml by GS-MS analysis relative to total sterols (reference value: 0.6%); design: scale not given: the % may be the effect or the level left
Cryptococcus neoformans = assay: Antifungal activity against Cryptococcus neoformans cgmcc 2.3161 by broth microdilution method; format: functional; summary of the method: as §1
[27] = Metabolic stability in human plasma assessed as parent compound remaining at 60 mins; format: ADME, cell-free; conditions: read-out: Stability
[28] = biological target: T1, Lanosterol 14-alpha demethylase; assay: Inhibition of CYP51 in Candida albicans ATCC SC5314 assessed as eburicol content at 0.5 ug/ml by GS-MS analysis relative to total sterols (reference value: 0.4%); design: scale not given: the % may be the effect or the level left; conditions: at 0.5 µg/mL
[29] = biological target: T1, Lanosterol 14-alpha demethylase; assay: Inhibition of CYP51 in Candida albicans ATCC SC5314 assessed as 4,4-dimethyl zymosterol content at 8 ug/ml by GS-MS analysis relative to total sterols; design: scale not given: the % may be the effect or the level left
Summary of the method: (§3)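 C. albicans SC5314 cells exposed to drug at 0.03125–8 µg/mL alongside untreated and fluconazole-treated cells; sterols extracted and analysed by GC-MS with cholesterol as internal standard; each sterol expressed as percent of total sterols.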

[30] = biological target: T1, Lanosterol 14-alpha demethylase; assay: Inhibition of CYP51 in Candida albicans ATCC SC5314 assessed as 4,4-dimethyl zymosterol content at 2 ug/ml by GS-MS analysis relative to total sterols; design: scale not given: the % may be the effect or the level left; summary of the method: as §3

CC(C)OC(=O)[C@H](Cn1ccnc1)NC(=O)c1cc(-c2ccccc2F)on1
Activity [1]: 2.2%
remaining at 2 h [2]: 91.8%
MIC (Aspergillus fumigatus): 4 µg/mL (≈ 10.4 µM)
Activity [3]: 4.3%
Activity [4]: 16.7%
MIC (Candida albicans [5]): 0.0625 µg/mL (≈ 0.162 µM)
Activity [6]: 30.8%
Activity [7]: 93.9%
Activity [8]: 85.9%
Activity [9]: 63.3%
MIC (Candida albicans [10]): 1 µg/mL (≈ 2.59 µM)
inhibition (INH) [11]: Dose-dependent effect
Activity [12]: 5.4%
Activity [13]: 8.9%
Activity [14]: 1.7%
inhibition (INH) [15]: Dose-dependent effect
Activity [16]: 26.7%
Activity [17]: 22%
Activity [18]: 6.9%
Activity [19]: 0.7%
MIC (Candida tropicalis): 0.0312 µg/mL (≈ 0.0809 µM)
inhibition (INH) [20]: Dose-dependent effect
MIC (Candida albicans [21]): 1 µg/mL (≈ 2.59 µM)
Activity [22]: 63.7%
Activity [23]: 4.9%
Activity [24]: 9.2%
MIC (Candida albicans [25]): 0.25 µg/mL (≈ 0.647 µM)
Activity [26]: 6.9%
MIC (Cryptococcus neoformans): 0.5 µg/mL (≈ 1.29 µM)
remaining at 1 h [27]: 95.3%
Activity [28]: 45.6%

OC(Cn1cncn1)(Cn1cncn1)c1ccc(F)cc1F [FLUCONAZOLE]
Activity [1]: 0.4%
MIC (Aspergillus fumigatus): 16 µg/mL (≈ 52.2 µM)
Activity [3]: 3.6%
Activity [4]: 4.5%
MIC (Candida albicans [5]): 1 µg/mL (≈ 3.27 µM)
Activity [6]: 81.4%
Activity [29]: 13%
Activity [7]: 95.6%
Activity [8]: 88.7%
Activity [9]: 27%
MIC (Candida albicans [10]): > 64 µg/mL
inhibition (INH) [11]: Dose-dependent effect
Activity [12]: 18.2%
Activity [13]: 13.3%
Activity [14]: 0.8%
Activity [30]: 15.7%
inhibition (INH) [15]: Dose-dependent effect
Activity [16]: 34.8%
Activity [17]: 23%
Activity [18]: 6.9%
Activity [19]: 1.7%
MIC (Candida tropicalis): 0.25 µg/mL (≈ 0.816 µM)
inhibition (INH) [20]: Dose-dependent effect
MIC (Candida albicans [21]): > 64 µg/mL
Activity [22]: 37.2%
Activity [23]: 2%
Activity [24]: 16.1%
MIC (Candida albicans [25]): 2 µg/mL (≈ 6.53 µM)
Activity [26]: 8.9%
MIC (Cryptococcus neoformans): 4 µg/mL (≈ 13.1 µM)
Activity [28]: 7.2%
